Converted amounts (≈) assume the structure as drawn. The source made the active and inactive calls. No cut-off for these calls is given here.
Key:
[1] = system: Klebsiella pneumoniae; test: Antibacterial activity against Klebsiella pneumonia assessed as reduction in microbial growth by two fold microdilution method; assay type: functional
[2] = system: Staphylococcus aureus; test: Antibacterial activity against Staphylococcus aureus ATCC 29213 assessed as reduction in microbial growth by two fold microdilution method; assay type: functional
[3] = system: Staphylococcus aureus; test: Antibacterial activity against Staphylococcus aureus ATCC 25923 assessed as reduction in microbial growth by two fold microdilution method; assay type: functional
[4] = system: Escherichia coli; test: Antibacterial activity against Escherichia coli assessed as reduction in microbial growth by two fold microdilution method; assay type: functional
[5] = system: Enterococcus faecalis; test: Antibacterial activity against Enterococcus faecalis assessed as reduction in microbial growth by two fold microdilution method; assay type: functional
[6] = system: Staphylococcus aureus; test: Antibacterial activity against methicillin-resistant Staphylococcus aureus assessed as reduction in microbial growth by two fold microdilution method; assay type: functional
Summary of the method: (§1)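 MIC determined by the standard two-fold broth micro-dilution assay, with norfloxacin and ciprofloxacin as reference agents.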

[7] = system: Acinetobacter baumannii; test: Antibacterial activity against Acinetobacter baumannii assessed as reduction in microbial growth by two fold microdilution method; assay type: functional
[8] = system: Pseudomonas aeruginosa; test: Antibacterial activity against Pseudomonas aeruginosa assessed as reduction in microbial growth by two fold microdilution method; assay type: functional
[9] = system: Pseudomonas aeruginosa; test: Antibacterial activity against Pseudomonas aeruginosa ATCC 27853 assessed as reduction in microbial growth by two fold microdilution method; assay type: functional
[10] = system: Staphylococcus aureus; test: Antibacterial activity against methicillin-resistant Staphylococcus aureus assessed as reduction in bacterial growth at 50 to 300 ug/ml measured after 14 passages; assay type: functional, organism-based; settings: dose 50-300 µg/ml
[11] = system: Staphylococcus aureus; test: Antibacterial activity against Staphylococcus aureus assessed as reduction in microbial growth by two fold microdilution method; assay type: functional; summary of the method: as §1
[12] = system: Escherichia coli; test: Antibacterial activity against Escherichia coli ATCC 25922 assessed as reduction in microbial growth by two fold microdilution method; assay type: functional
[13] = system: Staphylococcus aureus; test: Potency index, ratio of norfloxacin MIC to test compound MIC for antibacterial activity against methicillin-resistant Staphylococcus aureus assessed as reduction in microbial growth by two fold microdilution method; assay type: functional
[14] = system: Klebsiella pneumoniae; test: Antibacterial activity against Klebsiella pneumonia in presence of (E)-1-cyclopropyl-6-fluoro-7-(4-(2-((2-methoxy-2-oxoethoxy)imino)-2-(thiazol-2-yl)ethyl)piperazin-1-yl)-4-oxo-1,4-dihydroquinoline-3-carboxylic acid (reference value: 2 ug/ml)
[15] = system: Staphylococcus aureus; test: microbe, parasite or virus in culture
[16] = system: Staphylococcus aureus; test: microbe, parasite or virus in culture; settings: ATCC 25923
[17] = system: Staphylococcus aureus; test: Potency index, ratio of norfloxacin MIC to test compound MIC for antibacterial activity against Staphylococcus aureus ATCC 29213 assessed as reduction in microbial growth by two fold microdilution method; assay type: functional

SMILES | MIC [1] [µg/mL] | MIC [2] [µg/mL] | MIC [3] [µg/mL] | MIC [4] [µg/mL] | MIC [5] [µg/mL] | MIC [6] [µg/mL] | MIC [7] [µg/mL] | MIC [8] [µg/mL] | MIC [9] [µg/mL] | Activity [10] | MIC [11] [µg/mL] | MIC [12] [µg/mL] | Ratio [13] | MIC [14] [µg/mL] | MIC [15] [µg/mL] | MIC [16] [µg/mL] | Ratio [17]
CC(C)(C)O/N=C(\CN1CCN(c2c(F)cc3c(=O)c(C(=O)O)cn(C4CC4)c3c2Cl)CC1)c1nccs1 | 256 | 0.25 | 0.5 | 4 | 0.25 | 0.25 | 0.25 | 0.25 | 0.25 | inactive | 0.25 | 0.25 | – | – | – | – | –
CCn1cc(C(=O)O)c(=O)c2cc(F)c(N3CCN(C/C(=N\OCc4ccccc4)c4nccs4)CC3)cc21 | 128 | 256 | 0.25 | 0.5 | 0.25 | 0.25 | 1 | 0.5 | 1 | – | 4 | 64 | 64 | – | – | – | –
CCn1cc(C(=O)O)c(=O)c2cc(F)c(N3CCN(C/C(=N\OCC(=O)OC)c4nccs4)CC3)cc21 | 256 | 2 | 0.25 | 32 | 0.25 | 0.25 | 1 | 0.25 | 0.25 | – | 4 | 0.25 | 64 | – | – | – | –
CC(C)(C)O/N=C(\CN1CCN(c2cc3c(cc2F)c(=O)c(C(=O)O)cn3C2CC2)CC1)c1nccs1 | 64 | 4 | 1 | 128 | 2 | 4 | 4 | 0.25 | 0.25 | – | 4 | 1 | – | – | – | – | –
CO/N=C(\CN1CCN(c2c(F)cc3c(=O)c(C(=O)O)cn(C4CC4)c3c2Cl)CC1)c1nccs1 | 0.25 | 0.25 | 0.5 | 0.25 | 0.25 | 0.25 | 0.25 | 1 | 0.25 | inactive | 0.25 | 0.25 | – | – | – | – | –
CCO/N=C(\CN1CCN(c2cc3c(cc2F)c(=O)c(C(=O)O)cn3C2CC2)CC1)c1nccs1 | 0.25 | 4 | 0.5 | 2 | 0.25 | 0.25 | 1 | 0.25 | 0.25 | – | 0.25 | 32 | – | – | – | – | –
COC(=O)CO/N=C(\CN1CCN(c2c(F)cc3c(=O)c(C(=O)O)cn(C4CC4)c3c2Cl)CC1)c1nccs1 | 256 | 0.25 | 0.25 | 4 | 0.25 | 0.25 | 4 | 0.25 | 0.25 | – | 0.25 | 0.5 | – | – | – | – | –
CO/N=C(\CN1CCN(c2cc3c(cc2F)c(=O)c(C(=O)O)cn3C2CC2)CC1)c1nccs1 | 256 | 0.25 | 0.25 | 0.25 | 0.25 | 0.25 | 1 | 0.25 | 2 | inactive | 0.25 | 256 | – | – | – | – | –
O=C(CN1CCN(c2cc3c(cc2F)c(=O)c(C(=O)O)cn3C2CC2)CC1)c1nccs1 | 16 | 2 | 4 | 4 | 8 | 16 | 2 | 1 | 1 | – | 1 | 4 | – | – | – | – | –
C=CCO/N=C(\CN1CCN(c2cc3c(cc2F)c(=O)c(C(=O)O)cn3CC)CC1)c1nccs1 | 256 | 2 | 0.5 | 0.25 | 1 | 0.25 | 0.25 | 0.25 | 4 | inactive | 0.25 | 0.5 | 64 | – | – | – | –
CCn1cc(C(=O)O)c(=O)c2cc(F)c(N3CCN(C/C(=N\OC)c4nccs4)CC3)cc21 | 256 | 0.25 | 0.5 | 0.25 | 4 | 0.25 | 0.25 | 0.25 | 8 | inactive | 2 | 256 | 64 | – | – | – | –
O=C(O)c1cn(C2CC2)c2c(Cl)c(N3CCN(C/C(=N\OCc4ccccc4)c4nccs4)CC3)c(F)cc2c1=O | 0.25 | 2 | 1 | 0.25 | 0.25 | 0.25 | 0.25 | 1 | 0.25 | – | 2 | 0.25 | – | – | – | – | –
CCn1cc(C(=O)O)c(=O)c2cc(F)c(N3CCNCC3)cc21 [NORFLOXACIN] | 4 | 2 | 2 | 16 | 4 | 16 | 2 | 2 | 8 | – | 4 | 16 | – | – | – | – | –
CCn1cc(C(=O)O)c(=O)c2cc(F)c(N3CCN(C/C(=N\OC(C)(C)C)c4nccs4)CC3)cc21 | 1 | 16 | 1 | 1 | 0.25 | 0.25 | 16 | 2 | 1 | – | 0.25 | 1 | 64 | – | – | – | –
CCO/N=C(\CN1CCN(c2c(F)cc3c(=O)c(C(=O)O)cn(C4CC4)c3c2Cl)CC1)c1nccs1 | 256 | 0.25 | 0.5 | 0.25 | 0.25 | 0.25 | 0.25 | 0.25 | 0.25 | inactive | 0.25 | 256 | – | – | – | – | –
CCO/N=C(\CN1CCN(c2cc3c(cc2F)c(=O)c(C(=O)O)cn3CC)CC1)c1nccs1 | 256 | 4 | 0.5 | 0.25 | 16 | 0.25 | 2 | 0.25 | 8 | – | 8 | 256 | 64 | – | – | – | –
O=C(O)c1cn(C2CC2)c2cc(N3CCNCC3)c(F)cc2c1=O [CIPROFLOXACIN] | 2 | 0.5 | 2 | – | 2 | 8 | – | – | 1 | – | 2 | – | – | 0.125 | 2 (≈ 6.04 µM) | 1 (≈ 3.02 µM) | –
CCn1cc(C(=O)O)c(=O)c2cc(F)c(N3CCN(CC(=O)c4nccs4)CC3)cc21 | 32 | 1 | 2 | 32 | 2 | 4 | 16 | 4 | 2 | – | 4 | 64 | 4 | – | – | – | 16
C=CCO/N=C(\CN1CCN(c2cc3c(cc2F)c(=O)c(C(=O)O)cn3C2CC2)CC1)c1nccs1 | 0.25 | 32 | 0.25 | 1 | 0.25 | 0.25 | 0.25 | 0.25 | 0.25 | – | 0.25 | 0.5 | – | – | – | – | –
C=CCO/N=C(\CN1CCN(c2c(F)cc3c(=O)c(C(=O)O)cn(C4CC4)c3c2Cl)CC1)c1nccs1 | 256 | 0.5 | 0.25 | 0.25 | 0.25 | 0.25 | 0.25 | 0.25 | 0.25 | – | 0.25 | 0.5 | – | – | – | – | –
O=C(O)c1cn(C2CC2)c2cc(N3CCN(C/C(=N\OCc4ccccc4)c4nccs4)CC3)c(F)cc2c1=O | 256 | 0.5 | 1 | 0.25 | 2 | 0.25 | 8 | 0.25 | 1 | – | 0.25 | 256 | – | – | – | – | –

From ChEMBL document CHEMBL4813987, “Membrane active 7-thiazoxime quinolones as novel DNA binding agents to decrease the genes expression and exert potent anti-methicillin-resistant Staphylococcus aureus activity” (Eur J Med Chem, 2021)
